Read-outs that look alike come from different tables or passages of the source.
Columns and labels:
[1] = test system: A549 cells (human lung carcinoma); experiment: MTT cytotoxicity assay, A549; assay type: cell-based; details: read-out: (IC50 ± SD) A549
[2] = test system: SKOV3 cells (human ovarian carcinoma); experiment: MTT cytotoxicity assay, SKOV3; assay type: cell-based; details: read-out: (IC50 ± SD) SKOV3, at least 72 h incubation, mean ± SD
In short: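 Cells were grown in RPMI 1640 with 10% FBS and 1% penicillin-streptomycin at 37 °C, humidified CO2. They were seeded at 0.8 × 10^4 cells/well and allowed 24 h recovery. Test compound was added at 1–100 μM in triplicate for at least 72 h. Medium was replaced with 0.5 mg/mL MTT for 3 h at room temperature, and formazan was dissolved in DMSO. Absorbance was read at 490 nm. IC50 came from curve fitting, reported as mean ± SD.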

SKOV3 cells = experiment: Intracellular ROS determination; assay type: cell-based, human; details: SKOV3, 1000 μM, positive control
In short: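 SKOV3 single-cell suspension (300 × 10^3) was exposed to test compound at 10, 20 or 40 μM for 2 h at 37 °C; untreated cells served as negative control. Cells were washed and loaded with DCFH-DA in phenol red-free RPMI for 1 h at 37 °C. The positive control got H2O2 (1000 μM) for a further 20 min. At least 15000 events were acquired by flow cytometry. ROS is reported as MFI divided by the untreated MFI0.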

MCF-7 cells = experiment: Comet assay; assay type: cell-based, human; details: MCF-7, 1 μM, positive control, versus untreated cells
In short: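 Alkaline comet assay on MCF-7 cells (5 × 10^5). Cells got test compound at 10 or 50 μM, doxorubicin at 1 μM as positive control, or no treatment, for 20 min at 37 °C in 5% CO2. Cells were embedded in LMPA over NMPA-coated slides, lysed cold overnight and held 40 min in alkaline buffer. Slides were electrophoresed at 24 V/300 mA, neutralised at pH 7.4, ethanol-dehydrated, PI-stained (50 μg/ml) and imaged by fluorescence microscopy at 20×.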

[3] = MTT, at least 72 h incubation, mean ± SD

`N.N.[Cl][Pt][Cl]` [Cisplatin, reference compound] gave an IC50 [1, 3] of 9.71 ± 1.7 µM and an IC50 [2] of 14.5 ± 1.54 µM.
With `OO` [Complex H2O2, H2O2] the ROS induction (SKOV3 cells) was “could induce ROS production within 20 minutes”.
Work on `C=CCP(c1ccccc1)c1ccccc1` [PPh2allyl, allyldiphenylphosphine] yielded an IC50 [1, 3] of over 100 µM.
In the case of `Sc1nc2ccccc2[nH]1` [Sbi, benzimidazole-2-thiol], the IC50 ([1]; Homo sapiens, A549, 72 h) is reported as over 100 µM.
In the case of `Sc1nc2ccccc2s1` [Sbt, benzothiazole-2-thiol], the IC50 ([1]; Homo sapiens, A549, 72 h) is reported as over 100 µM.
`Sc1ccccn1` [Spy, pyridine-2-thiol] gave an IC50 ([1]; Homo sapiens, A549, 72 h) of over 100 µM.
`FC(F)(F)c1ccc(S)nc1` [Spy-5-CF3, 5-(trifluoromethyl)-pyridine-2-thiol] showed an IC50 ([1]; Homo sapiens, A549, 72 h) of over 100 µM.
Work on `Sc1ncccn1` [SpyN, pyrimidine-2-thiol] yielded an IC50 ([1]; Homo sapiens, A549, 72 h) of over 100 µM.
For `COc1cccc2c1C(=O)c1c(O)c3c(c(O)c1C2=O)C[C@@](O)(C(=O)CO)C[C@@H]3O[C@H]1C[C@H](N)[C@H](O)[C@H](C)O1` [doxorubicin], the “percentage of degraded DNA in the tail” value (MCF-7 cells) was “remarkably increase”.

Reference: paper PMC7108934 (ChemPlusChem, 2019)
